In brackets after ≈: the same amount, converted by molar mass. Activity calls are given as the source filed them. The calls are words filed in the database; no cut-off is given here.
How the values were obtained:
[1] = biological target: Acetylcholinesterase (Electrophorus electricus) (UniProt O42275); experiment: Inhibition of electric eel AChE using acetylthiocholine iodide as substrate pretreated for 15 mins followed by substrate addition measured for 6 mins by Ellman's method
How it was run: (§1)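 Ellman spectrophotometric assay in 0.1 M phosphate buffer pH 8.0 with DTNB, 25 °C. AChE (electric eel, Type V-S) or BChE was preincubated 15 min with compound before adding acetylthiocholine iodide or butyrylthiocholine iodide, respectively. Absorbance change at 412 nm was read for 6 min. Five concentrations were tested in triplicate, corrected by a nonenzymatic blank, with a no-inhibitor reference.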

Escherichia coli [2] = experiment: Antibacterial activity against Escherichia coli ATCC 10536 assessed as diameter of inhibition zone at 200 ug per disc after 24 hrs by agar disc diffusion method; type: functional; details: ATCC 10536, 24 h, read-out: DIZ
How it was run: (§2)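 Agar disc diffusion. Compounds at 20 mg mL⁻¹ in DMSO, filter-sterilised. 100 µL of 10⁸ CFU mL⁻¹ bacteria spread on nutrient agar. 6 mm discs carried 10 µl (200 µg per disc), with DMSO discs as negative control. Incubation 24 h at 37 °C. Read-out is inhibition zone diameter, mean of 3 repeats (±1 mm).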

Proteus vulgaris [3] = experiment: Antibacterial activity against Proteus vulgaris PTCC 1182 assessed as diameter of inhibition zone at 200 ug per disc after 24 hrs by agar disc diffusion method; type: functional; details: PTCC 1182, 24 h, read-out: DIZ; how it was run: as §2
Salmonella paratyphi [4] = experiment: Antibacterial activity against Salmonella paratyphi A serotype ATCC 5702 assessed as diameter of inhibition zone at 200 ug per disc after 24 hrs by agar disc diffusion method; type: functional, Salmonella enterica subsp. enterica serovar Paratyphi A; details: Salmonella enterica, ATCC 5702, 24 h; read-out: DIZ; how it was run: as §2
Candida albicans [5] = experiment: Antifungal activity against Candida albicans ATCC 10231 assessed as diameter of inhibition zone at 200 ug per disc after 48 hrs by agar disc diffusion method; type: functional; details: ATCC 10231, 48 h, read-out: DIZ
How it was run: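 Yeast tested by agar disc diffusion. Compounds at 20 mg mL⁻¹ in DMSO, filter-sterilised. 6 mm discs carried 10 µl (200 µg per disc), with DMSO discs as negative control. Incubation 48 h at 30 °C. Zone diameter was averaged over 3 repeats (±1 mm).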

Pseudomonas aeruginosa [6] = experiment: Antibacterial activity against Pseudomonas aeruginosa ATCC 27853; type: functional
Staphylococcus aureus [7] = experiment: Antibacterial activity against Staphylococcus aureus ATCC 29737; type: functional
Shigella dysenteriae [8] = experiment: Antibacterial activity against Shigella dysenteriae PTCC 1188; type: functional
Escherichia coli [9] = experiment: Antibacterial activity against Escherichia coli ATCC 10536; type: functional
Staphylococcus aureus [10] = experiment: Antibacterial activity against Staphylococcus aureus ATCC 29737 assessed as diameter of inhibition zone at 200 ug per disc after 24 hrs by agar disc diffusion method; type: functional; details: ATCC 29737, 24 h, read-out: DIZ; how it was run: as §2
Pseudomonas aeruginosa [11] = experiment: Antibacterial activity against Pseudomonas aeruginosa ATCC 27853 assessed as diameter of inhibition zone at 200 ug per disc after 24 hrs by agar disc diffusion method; type: functional; details: ATCC 27853, 24 h, read-out: DIZ; how it was run: as §2
Bacillus spizizenii [12] = experiment: Antibacterial activity against Bacillus subtilis ATCC 6633 assessed as diameter of inhibition zone at 200 ug per disc after 24 hrs by agar disc diffusion method; type: functional; details: ATCC 6633, 24 h, read-out: DIZ; how it was run: as §2
Salmonella paratyphi [13] = experiment: Antibacterial activity against Salmonella paratyphi A serotype ATCC 5702; type: functional, Salmonella enterica subsp. enterica serovar Paratyphi A; details: Salmonella enterica
Bacillus spizizenii [14] = experiment: Antibacterial activity against Bacillus subtilis ATCC 6633; type: functional
Shigella dysenteriae [15] = experiment: Antibacterial activity against Shigella dysenteriae PTCC 1188 assessed as diameter of inhibition zone at 200 ug per disc after 24 hrs by agar disc diffusion method; type: functional; details: PTCC 1188, 24 h, read-out: DIZ; how it was run: as §2
Aspergillus niger [16] = experiment: Antifungal activity against Aspergillus niger ATCC 16404; type: functional
Aspergillus brasiliensis [17] = experiment: Antifungal activity against Aspergillus brasiliensis PTCC 5011; type: functional
Klebsiella pneumoniae [18] = experiment: Antibacterial activity against Klebsiella pneumoniae ATCC 10031; type: functional
Aspergillus niger [19] = experiment: Antifungal activity against Aspergillus niger ATCC 16404 assessed as diameter of inhibition zone at 200 ug per disc after 72 hrs by agar disc diffusion method; type: functional; details: ATCC 16404, 72 h, read-out: DIZ
How it was run: (§3)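 Agar disc diffusion against mold. Compounds at 20 mg mL⁻¹ in DMSO, filter-sterilised. 6 mm discs carried 10 µl (200 µg per disc), with DMSO discs as negative control. Incubation 72 h at 30 °C. Read-out is growth inhibition zone diameter, mean of 3 repeats (±1 mm).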

Cholinesterase = Cholinesterase (Equus caballus, UniProt P81908); experiment: Inhibition of equine serum BChE using butyrylthiocholine iodide as substrate pretreated for 15 mins followed by substrate addition measured for 6 mins by Ellman's method; how it was run: as §1
Chain of Cholinesterase (P81908 whole entry): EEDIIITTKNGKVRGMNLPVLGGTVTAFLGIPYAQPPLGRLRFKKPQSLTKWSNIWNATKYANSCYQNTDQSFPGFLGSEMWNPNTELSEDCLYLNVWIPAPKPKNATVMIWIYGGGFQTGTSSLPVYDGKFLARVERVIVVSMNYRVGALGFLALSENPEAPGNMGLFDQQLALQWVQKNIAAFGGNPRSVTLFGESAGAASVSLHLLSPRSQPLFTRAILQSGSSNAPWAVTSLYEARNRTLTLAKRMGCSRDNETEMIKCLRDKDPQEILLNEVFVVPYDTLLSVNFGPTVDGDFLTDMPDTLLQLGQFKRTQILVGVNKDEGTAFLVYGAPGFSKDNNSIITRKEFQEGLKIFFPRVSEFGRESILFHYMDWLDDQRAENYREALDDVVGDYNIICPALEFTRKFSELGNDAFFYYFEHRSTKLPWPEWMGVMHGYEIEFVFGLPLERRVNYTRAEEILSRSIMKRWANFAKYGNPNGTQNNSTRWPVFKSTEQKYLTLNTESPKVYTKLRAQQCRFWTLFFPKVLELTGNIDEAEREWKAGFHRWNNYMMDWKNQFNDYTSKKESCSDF

Proteus vulgaris [20] = experiment: Antibacterial activity against Proteus vulgaris PTCC 1182; type: functional
[21] = test system: Staphylococcus epidermidis; experiment: Antibacterial activity against Staphylococcus epidermidis ATCC 12228; type: functional
[22] = test system: Staphylococcus epidermidis; experiment: Antibacterial activity against Staphylococcus epidermidis ATCC 12228 assessed as diameter of inhibition zone at 200 ug per disc after 24 hrs by agar disc diffusion method; type: functional; details: ATCC 12228, 24 h, read-out: DIZ; how it was run: as §2
Aspergillus brasiliensis [23] = experiment: Antifungal activity against Aspergillus brasiliensis PTCC 5011 assessed as diameter of inhibition zone at 200 ug per disc after 72 hrs by agar disc diffusion method; type: functional; details: PTCC 5011, 72 h, read-out: DIZ; how it was run: as §3
Klebsiella pneumoniae [24] = experiment: Antibacterial activity against Klebsiella pneumoniae ATCC 10031 assessed as diameter of inhibition zone at 200 ug per disc after 24 hrs by agar disc diffusion method; type: functional; details: ATCC 10031, 24 h, read-out: DIZ; how it was run: as §2
Candida albicans [25] = experiment: Antifungal activity against Candida albicans ATCC 10231; type: functional

Chain of Acetylcholinesterase (Electrophorus electricus) (O42275 24-633 limits assumed): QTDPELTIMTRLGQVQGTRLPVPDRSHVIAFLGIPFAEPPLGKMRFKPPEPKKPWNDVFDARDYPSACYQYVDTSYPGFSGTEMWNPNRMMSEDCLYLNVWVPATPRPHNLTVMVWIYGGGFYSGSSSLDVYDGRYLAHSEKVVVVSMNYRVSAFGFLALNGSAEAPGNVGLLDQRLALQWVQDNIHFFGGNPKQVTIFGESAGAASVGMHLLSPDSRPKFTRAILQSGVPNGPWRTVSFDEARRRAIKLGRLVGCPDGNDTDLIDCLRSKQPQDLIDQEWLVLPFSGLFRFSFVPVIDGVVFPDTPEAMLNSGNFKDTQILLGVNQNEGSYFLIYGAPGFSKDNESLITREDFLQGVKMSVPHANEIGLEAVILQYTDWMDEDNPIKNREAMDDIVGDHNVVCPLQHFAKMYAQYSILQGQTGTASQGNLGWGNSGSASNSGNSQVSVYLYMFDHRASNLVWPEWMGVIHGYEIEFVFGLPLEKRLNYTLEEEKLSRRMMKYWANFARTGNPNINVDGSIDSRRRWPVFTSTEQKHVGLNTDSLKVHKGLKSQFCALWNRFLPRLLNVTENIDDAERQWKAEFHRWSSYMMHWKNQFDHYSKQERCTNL

Question: Which results are given for O=[N+]([O-])c1cccc(C2CC(c3cc4cc(Br)ccc4o3)=Nc3ccccc3S2)c1 (configuration not stated)?
Answer: inhibition [1]: inactive; zone of inhibition at 200 µg/disc (Escherichia coli [2]): < 6 mm; zone of inhibition at 200 µg/disc (Proteus vulgaris [3]): < 6 mm; zone of inhibition at 200 µg/disc (Salmonella paratyphi [4]): 23 mm; zone of inhibition at 200 µg/disc (Candida albicans [5]): < 6 mm; MIC (Pseudomonas aeruginosa [6]): inactive; MIC (Staphylococcus aureus [7]): inactive; MIC (Shigella dysenteriae [8]): inactive; MIC (Escherichia coli [9]): inactive; zone of inhibition at 200 µg/disc (Staphylococcus aureus [10]): < 6 mm; zone of inhibition at 200 µg/disc (Pseudomonas aeruginosa [11]): < 6 mm; zone of inhibition at 200 µg/disc (Bacillus spizizenii [12]): 19 mm; MIC (Salmonella paratyphi [13]): 0.5 µg/mL (≈ 1.04 µM); MIC (Bacillus spizizenii [14]): 12.5 µg/mL (≈ 26.1 µM); zone of inhibition at 200 µg/disc (Shigella dysenteriae [15]): < 6 mm; MIC (Aspergillus niger [16]): 0.25 µg/mL (≈ 0.522 µM); MIC (Aspergillus brasiliensis [17]): 0.5 µg/mL (≈ 1.04 µM); MIC (Klebsiella pneumoniae [18]): inactive; zone of inhibition at 200 µg/disc (Aspergillus niger [19]): 20 mm; IC50 (Cholinesterase): Not Active; MIC (Proteus vulgaris [20]): inactive; MIC [21]: inactive; zone of inhibition at 200 µg/disc [22]: < 6 mm; zone of inhibition at 200 µg/disc (Aspergillus brasiliensis [23]): 23 mm; zone of inhibition at 200 µg/disc (Klebsiella pneumoniae [24]): < 6 mm; MIC (Candida albicans [25]): inactive

Question: Which inhibition [1] does the source give for O=[N+]([O-])c1ccc2oc(C3=Nc4ccccc4SC(c4cccc5ccccc45)C3)cc2c1 (configuration not stated) here?
Answer: inactive

Question: And the zone of inhibition at 200 µg/disc (Escherichia coli [2])?
Answer: < 6 mm

Question: And the zone of inhibition at 200 µg/disc (Proteus vulgaris [3])?
Answer: < 6 mm

Question: And the zone of inhibition at 200 µg/disc (Salmonella paratyphi [4])?
Answer: 11 mm

Question: And the zone of inhibition at 200 µg/disc (Candida albicans [5])?
Answer: 13 mm

Question: And the MIC (Pseudomonas aeruginosa [6])?
Answer: inactive

Question: And the MIC (Staphylococcus aureus [7])?
Answer: 0.25 µg/mL (≈ 0.555 µM)

Question: And the MIC (Shigella dysenteriae [8])?
Answer: inactive

Question: And the MIC (Escherichia coli [9])?
Answer: inactive

Question: And the zone of inhibition at 200 µg/disc (Staphylococcus aureus [10])?
Answer: 20 mm

Question: What about the zone of inhibition at 200 µg/disc (Pseudomonas aeruginosa [11]) of the same compound?
Answer: < 6 mm

Question: And the zone of inhibition at 200 µg/disc (Bacillus spizizenii [12])?
Answer: 15 mm

Question: And the MIC (Salmonella paratyphi [13])?
Answer: 50 µg/mL (≈ 111 µM)

Question: What about the MIC (Bacillus spizizenii [14]) of the same compound?
Answer: 0.125 µg/mL (≈ 0.277 µM)

Question: And the zone of inhibition at 200 µg/disc (Shigella dysenteriae [15])?
Answer: < 6 mm

Question: What about the MIC (Aspergillus niger [16]) of the same compound?
Answer: inactive

Question: And the MIC (Aspergillus brasiliensis [17])?
Answer: inactive

Question: And the MIC (Klebsiella pneumoniae [18])?
Answer: 50 µg/mL (≈ 111 µM)

Question: What about the zone of inhibition at 200 µg/disc (Aspergillus niger [19]) of the same compound?
Answer: < 6 mm

Question: And the IC50 (Cholinesterase; read-out: IC50)?
Answer: 55 µM

Question: What about the MIC (Proteus vulgaris [20]) of the same compound?
Answer: inactive

Question: And the MIC [21]?
Answer: 0.25 µg/mL (≈ 0.555 µM)

Question: And the zone of inhibition at 200 µg/disc [22]?
Answer: 30 mm

Question: And the zone of inhibition at 200 µg/disc (Aspergillus brasiliensis [23])?
Answer: < 6 mm

Question: What about the zone of inhibition at 200 µg/disc (Klebsiella pneumoniae [24]) of the same compound?
Answer: 11 mm

Question: And the MIC (Candida albicans [25])?
Answer: 2.5 µg/mL (≈ 5.55 µM)

From ChEMBL document CHEMBL4118244, “Design, synthesis and biological evaluation of benzofuran appended benzothiazepine derivatives as inhibitors of butyrylcholinesterase and antimicrobial agents” (Bioorg Med Chem, 2018)
